High-throughput results: PubChem BioAssay, The Scripps Research Institute Molecular Screening Center
FXN GAA850 act = FXN promoter activators, primary screen, cell-based, luciferase luminescence, HEK293 lucGAA850. 0.56% of 360,000 active. HEK293 lucGAA850 FXN promoter luciferase reporter, 24 h; percent of 10 µM SAHA response. activation, % at 6 µM;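 active = activation above the average of all compounds screened plus 3 SD, cutoff fixed separately per campaign, cut at about 7.5% in these data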;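 also: 0% = DMSO wells and 100% = 10 µM SAHA wells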
MC4R barr agon = MC4R agonists recruiting beta-arrestin, primary screen, cell-based, luminescence, agonist arm of biased-ligand search. activation, % at 8.9 µM. U2OS MC4R beta-arrestin complementation; percent of melanotan II response, DMSO zero. 0.98% of 360,000 active. Melanocortin receptor 4 (Homo sapiens), P32245;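 active = activation above a per-plate cutoff, the mean activation of sample wells on that plate plus 3 SD, cut at about 8% in these data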
MC4R antag cAMP = MC4R antagonists of cAMP signaling, primary screen, cell-based, TR-FRET, antagonist arm of biased-ligand search. Melanocortin receptor 4 (Homo sapiens), P32245. MC4R-expressing cells, MTII-stimulated cAMP, LANCE TR-FRET. inhibition, % at 6.5 µM. 0.48% of 360,000 active. AID 540295, 2011;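 active = inhibition above its plate's cutoff, the mean of tested wells on that plate plus 3 SD, cut at about 29% in these data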;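 also: 0% = Melanotan II alone and 100% = Melanotan II plus saturating MCL0020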
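Assay system: human MC4R-expressing U2OS cells; reagent: Melanotan II stimulation of cells; dosing: 6.5 µM single dose; timing: compound 30 min, challenge 1 h, detection 1 h; signal: TR-FRET cAMP assay; replicates: one well per compound, no replicates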
m5-HT2A agonist = mouse Htr2a agonists via beta-arrestin recruitment, primary screen, cell-based, luminescence. 5-hydroxytryptamine receptor 2A (Mus musculus), P35363. CHO-K1 mHTR2A beta-arrestin complementation; percent of 30 µM serotonin response. activation, % at 7.6 µM. 0.66% of 360,000 active. AID 624169, 2012;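 active = activation above a run cutoff, the mean activation of all tested compounds plus 3 SD, cut at about 14% in these data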;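 also: 0% = plate median of compound wells and 100% = 30 µM serotonin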
AHR act = AHR activators, primary screen, cell-based, luminescence, luciferase reporter, human | 2.5% of 320,000 active | activation, % at 5 µM | AHR-responsive luciferase reporter cells | Aryl hydrocarbon receptor (Homo sapiens), P35869; in the data active = activation above about 47%;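 also: 0% = vehicle wells and 100% = reference agonist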
MC4R barr conf = MC4R beta-arrestin agonists, retest, confirmation, cell-based, luminescence, U2OS; shares compounds with MC4R barr agon; U2OS MC4R beta-arrestin recruitment; scaled DMSO 0%, Melanotan II 100%; activation, % at 8.9 µM; 31% of 2,400 active;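 active = mean activation across replicates above the hit cutoff set in the earlier primary screen, cut at about 8% in these data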
MOR-DOR barr ag = agonists of MOR-DOR heterodimerization, counter-screen for MC4R biased agonist project, cell-based, luminescence. shares compounds with MC4R barr agon. activation, % at 9.2 µM. U2OS PathHunter beta-arrestin, beta-gal luminescence; percent of deltorphin B response, DMSO zero. AID 602194, 2012. 5.8% of 2,400 active;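 active = mean activation across replicates exceeds the hit threshold derived in the earlier primary screen, cut at about 18% in these data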;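 also: 100% = deltorphin B at 0.9 µM final and 0% = DMSO alone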
Target sequence (P35372 whole entry, looked up): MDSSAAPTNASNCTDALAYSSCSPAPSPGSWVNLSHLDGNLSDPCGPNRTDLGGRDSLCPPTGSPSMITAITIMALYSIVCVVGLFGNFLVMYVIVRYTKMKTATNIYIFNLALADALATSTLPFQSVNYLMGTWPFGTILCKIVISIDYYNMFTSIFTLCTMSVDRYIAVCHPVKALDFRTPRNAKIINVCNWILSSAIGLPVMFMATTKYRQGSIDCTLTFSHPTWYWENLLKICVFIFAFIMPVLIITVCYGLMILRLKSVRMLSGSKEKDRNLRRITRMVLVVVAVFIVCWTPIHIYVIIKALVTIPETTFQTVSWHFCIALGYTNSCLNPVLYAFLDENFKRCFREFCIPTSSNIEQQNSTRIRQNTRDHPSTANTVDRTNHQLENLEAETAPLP
Target sequence (P41143 whole entry, looked up): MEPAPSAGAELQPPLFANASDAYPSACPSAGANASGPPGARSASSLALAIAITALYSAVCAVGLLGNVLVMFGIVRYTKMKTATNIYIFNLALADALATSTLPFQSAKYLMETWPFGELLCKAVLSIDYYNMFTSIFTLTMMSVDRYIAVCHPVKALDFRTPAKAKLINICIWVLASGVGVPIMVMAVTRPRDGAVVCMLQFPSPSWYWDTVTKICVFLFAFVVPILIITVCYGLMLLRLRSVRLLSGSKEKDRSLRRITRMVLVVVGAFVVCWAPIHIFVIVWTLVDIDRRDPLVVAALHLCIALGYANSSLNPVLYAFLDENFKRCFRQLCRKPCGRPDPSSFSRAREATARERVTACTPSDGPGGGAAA
Active calls of the source: *; . = no result given. Compounds with a hit are over-represented: about 4.7% of the library has one in this group of screens.

SMILES	FXN GAA850 act	MC4R barr agon	MC4R antag cAMP	m5-HT2A agonist	AHR act	MC4R barr conf	MOR-DOR barr ag
O=C(CCCCCNc1nc(=S)[nH]c2ccccc12)NCCc1ccc(Cl)cc1	0	12*	20	4	-2	11*	6
CCSc1ccc([C@@H]2[C@H]3C(=O)N(CC)C(=O)[C@H]3[C@]3(C(=O)OC)CCCCN23)cc1OC	-1	-1	8	2	6	.	.
COc1cccc(-c2ccc(C#N)c(SCC(=O)NCc3ccco3)n2)c1	1	19*	2	0	21	-3	17
CCCc1cc(-c2[nH]ncc2-c2ccc3c(c2)OCCCO3)c(O)cc1O	-4	12*	10	-3	43	11*	18
CC(=O)Nc1cc(-c2ccccc2)cn2c(-c3ccc(F)cc3)cnc12	0	26*	12	-6	.	27*	3
COc1cc(NC(=O)c2ccc3c(c2)OCO3)c2ncccc2c1	3	10*	8	5	66*	2	1
CCOC(=O)Cn1cnc2c(cnn2-c2ccc(OC)cc2)c1=O	1	-1	4	3	3	.	.
COc1cc(C(=O)OCC(=O)NCc2ccc(F)cc2)cc(NC(=O)c2cccs2)c1OC	2	9.7*	-2	2	22	2	4
COc1ccc(-c2cnc3c(NC=O)cc(-c4ccoc4)cn23)cc1OC	-4	15*	-16	4	.	9.3*	2
COc1cc(OC)nc(Nc2nc(C(N)Cc3ccc(Cl)cc3)cs2)n1 (stereo not drawn)	-1	21*	-1	-3	.	7	11
CN(C)C(=O)c1cccc(-c2cnc3c(NC=O)cc(-c4ccccc4F)cn23)c1	5	9.8*	-21	-1	.	11*	1
O=C(NN=Cc1cc(Cl)ccc1[N+](=O)[O-])c1ccco1	0	-2	-6	2	.	.	.
CCOc1ccccc1NC(=O)NCc1ccccc1	0	2	10	5	14	.	.
Oc1cc(OCc2ccccc2)ccc1-c1[nH]ncc1-c1ccccc1	2	13*	4	-2	15	5	16
Cc1nc2c(sc(=S)n2Cc2ccco2)c(=O)n1CC(=O)Nc1ccc(F)cc1	-1	15*	13	4	-2	1	6
Cc1nn(CC(=O)Nc2ccc3c(c2)OCO3)c(C)c1Cl	1	-3	-3	-1	31	.	.
CSCc1c(C(=O)Nc2ccccc2N2CCOCC2)oc2ccccc12	2	6	8	-4	18	.	.
Cc1ccccc1OCC(=O)Nc1cccc2nsnc12	-2	11*	3	-3	14	0	3
Cc1nc(NC(=O)CSc2nc3cccnc3n2C2CCCCC2)sc1C	-1	9.6*	-3	4	20	-2	7
COc1ccc(/C=N/NC(=O)c2cc(-c3ccccc3)nc3ccccc23)c(OC)c1	5	-4	-13	-11	25	.	.
O=C(CSc1nc(-c2ccccc2)cc(C(F)(F)F)n1)NCc1cccs1	.	.	.	.	1	.	.
Cc1ccsc1C(=O)N1CCC1(C)C(=O)NS(=O)(=O)c1ccccc1C(F)(F)F (stereo not drawn)	0	-1	-2	-1	.	.	.
Cc1cccc(NC(=S)NC(=O)C(c2ccccc2)c2ccccc2)n1	2	33*	-13	2	5	20*	7
CCc1nc(NCC2CC2)c2nnn(Cc3ccccc3)c2n1	2	12*	-1	5	.	4	10
Cc1nc(NC(=O)c2cc3ccccc3o2)ccc1Br	3	11*	0	-4	15	0	3
SMILES	FXN GAA850 act	MC4R barr agon	MC4R antag cAMP	m5-HT2A agonist	AHR act	MC4R barr conf	MOR-DOR barr ag
O=C(NC(=S)Nc1ccccc1)c1cncc(C#Cc2ccccc2)c1	0	14*	-1	-1	3	0	2
CSc1ccccc1C(=O)Nc1ccccc1C	0	-3	-7	-3	-2	.	.
Cc1ccc(CNC(=O)c2ccc3c(=O)c(O)c(-c4ccc(C)cc4)[nH]c3c2)cc1	-6	13*	5	7	8	1	9
Cc1cc(NC(=O)c2cc(-c3ccccn3)nc3ccccc23)no1	-2	-1	14	-2	26	.	.
COc1ccc(S(=O)(=O)N2CCN(C(=O)CSC(=S)N3CCCC3)CC2)cc1	0	0	-5	3	2	.	.
CC(C)NC(=O)N(C)C[C@H]1Oc2c(NC(=O)Nc3ccc(C(F)(F)F)cc3)cccc2C(=O)N([C@H](C)CO)C[C@@H]1C	0	-1	13	1	-1	.	.
O=C(CNC(=S)NC(=O)c1cccc([N+](=O)[O-])c1)c1ccccc1	2	11*	5	-3	0	-1	2
O=[N+]([O-])c1ccc(Nc2nc(NCCO)nc(N3CCCC3)n2)cc1	0	-1	8	2	18	.	.
Cc1cc2nc(-c3ccc(F)cc3)c(Cc3cccc(Cl)c3)n2c(C)c1Br	.	.	.	8	.	.	.
O=C(Cc1c(O)c2ccccc2oc1=O)c1ccc(F)cc1	1	11*	6	-10	-2	1	3
C=CCN1C(=O)C(CC(=O)NCC)SC1=Nc1ccccc1CC (stereo not drawn)	0	-2	10	8	0	.	.
C=CCn1c(SCC(=O)Nc2ncc(Cc3ccc(C)c(Cl)c3)s2)nnc1-c1ccncc1	0	30*	4	5	-1	16*	3
Cc1ccc(-c2[nH]ncc2/C=N/n2c(COc3ccccc3C)nc3ccccc3c2=O)cc1	-1	19*	4	0	25	3	5
CCOC(=O)N1CCN(C(c2cc3ccccc3o2)c2nnnn2C(C)(C)C)CC1 (stereo not drawn)	.	.	.	-1	.	.	.
OC1(c2cccc(C(F)(F)F)c2)CCN(c2ncnc3c2[nH]c2ccccc23)CC1	2	11*	6	-1	54*	2	5
C=CCOc1ccc(/C=C/C(=O)OCC(=O)NCc2cccc(OC)c2)cc1	4	28*	3	3	0	2	5
O=C(Nc1ccc(F)cc1)c1nc(S(=O)(=O)Cc2ccccc2)ncc1Cl	6	-4	8	-2	18	.	.
